Data as given in ChEMBL document CHEMBL1123392 (J Med Chem, 1986).
The source made the active and inactive calls. The rule behind the calls is not given here.

What was measured:
Rattus norvegicus [1] = assay: Dopaminergic activity in rats rendered hypokinetic by the bilateral injection of 6-hydroxydopamine (6-OHDA) into the anterolateral hypothalamus at dose of 50 mg/kg sc; Inactive; format: functional, organism-based; design: dose 50 mg/kg
[2] = biological target: T1, Adrenergic receptor alpha-1 (Rattus norvegicus, UniProt P15823+P23944+P43140); assay: Ability to displace [3H]WB-4101 from rat brain alpha-1 adrenergic receptor
T1 sequence (P15823 whole entry): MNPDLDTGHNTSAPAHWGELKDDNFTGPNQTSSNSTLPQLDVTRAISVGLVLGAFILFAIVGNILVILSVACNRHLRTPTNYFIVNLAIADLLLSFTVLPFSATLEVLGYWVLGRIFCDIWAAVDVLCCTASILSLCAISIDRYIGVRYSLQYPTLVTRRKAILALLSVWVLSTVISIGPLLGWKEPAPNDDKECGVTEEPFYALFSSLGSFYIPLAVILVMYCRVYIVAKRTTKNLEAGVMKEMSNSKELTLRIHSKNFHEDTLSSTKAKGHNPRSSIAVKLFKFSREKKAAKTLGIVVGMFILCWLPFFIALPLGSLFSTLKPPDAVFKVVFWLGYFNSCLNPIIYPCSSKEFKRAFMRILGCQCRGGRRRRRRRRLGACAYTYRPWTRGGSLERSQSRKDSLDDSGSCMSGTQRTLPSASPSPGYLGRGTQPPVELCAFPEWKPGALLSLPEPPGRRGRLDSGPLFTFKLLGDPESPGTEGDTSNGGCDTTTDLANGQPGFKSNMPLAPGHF
T1 sequence (P23944 whole entry): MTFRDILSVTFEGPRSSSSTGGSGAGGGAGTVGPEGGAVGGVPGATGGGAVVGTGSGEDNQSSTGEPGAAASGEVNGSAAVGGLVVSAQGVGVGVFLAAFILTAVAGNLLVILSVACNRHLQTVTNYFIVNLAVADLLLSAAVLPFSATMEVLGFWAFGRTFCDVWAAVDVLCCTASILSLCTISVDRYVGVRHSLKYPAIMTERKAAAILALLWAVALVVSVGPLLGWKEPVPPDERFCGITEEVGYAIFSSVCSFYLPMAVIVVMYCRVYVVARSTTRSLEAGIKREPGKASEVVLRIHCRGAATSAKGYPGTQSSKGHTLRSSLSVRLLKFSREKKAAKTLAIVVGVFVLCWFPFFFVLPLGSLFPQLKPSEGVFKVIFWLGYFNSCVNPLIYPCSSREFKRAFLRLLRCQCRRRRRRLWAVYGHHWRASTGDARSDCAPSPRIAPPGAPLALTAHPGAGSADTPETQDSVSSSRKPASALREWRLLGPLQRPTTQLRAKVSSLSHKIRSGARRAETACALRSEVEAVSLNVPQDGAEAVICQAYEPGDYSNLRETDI
T1 sequence (P43140 whole entry): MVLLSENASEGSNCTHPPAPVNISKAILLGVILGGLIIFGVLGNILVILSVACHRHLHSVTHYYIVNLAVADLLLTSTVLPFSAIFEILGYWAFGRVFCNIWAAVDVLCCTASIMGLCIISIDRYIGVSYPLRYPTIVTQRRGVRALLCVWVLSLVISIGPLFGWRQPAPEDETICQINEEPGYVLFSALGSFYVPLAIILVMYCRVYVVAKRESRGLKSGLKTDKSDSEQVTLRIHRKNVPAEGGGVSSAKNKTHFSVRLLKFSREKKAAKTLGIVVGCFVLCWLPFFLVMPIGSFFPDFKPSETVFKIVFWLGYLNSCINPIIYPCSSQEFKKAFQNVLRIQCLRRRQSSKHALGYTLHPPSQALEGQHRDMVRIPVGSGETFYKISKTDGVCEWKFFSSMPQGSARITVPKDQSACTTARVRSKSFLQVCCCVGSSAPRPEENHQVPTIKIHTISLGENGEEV
In short: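 Rat whole brain minus cerebellum and brain stem, membranes at about 20 mg/mL final tissue concentration. [3H]WB-4101 0.22 nM, incubated 15 min. Nonspecific binding defined with (-)-norepinephrine 2 μM. IC50 = concentration giving 50% displacement of specific binding, taken from Hill linearization. Three separate experiments.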

D(2) dopamine receptor = D(2) dopamine receptor (Rattus norvegicus, UniProt P61169); assay: Compound was for its ability to displace [3H]haloperidol binding to rat striatal Dopamine receptor D2
Sequence of D(2) dopamine receptor (P61169 whole entry): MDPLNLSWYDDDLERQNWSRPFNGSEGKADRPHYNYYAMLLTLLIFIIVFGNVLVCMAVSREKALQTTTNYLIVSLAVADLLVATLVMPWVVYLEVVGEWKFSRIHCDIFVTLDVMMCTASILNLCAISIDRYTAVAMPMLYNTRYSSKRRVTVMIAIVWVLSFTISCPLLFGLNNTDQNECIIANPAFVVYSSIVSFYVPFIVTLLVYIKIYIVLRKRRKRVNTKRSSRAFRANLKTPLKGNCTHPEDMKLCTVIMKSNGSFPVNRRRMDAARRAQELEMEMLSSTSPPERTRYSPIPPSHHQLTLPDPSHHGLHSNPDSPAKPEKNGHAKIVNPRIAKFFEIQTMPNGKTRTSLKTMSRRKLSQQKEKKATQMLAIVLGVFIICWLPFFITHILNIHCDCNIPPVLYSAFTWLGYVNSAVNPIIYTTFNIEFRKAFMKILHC
In short: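 Rat striatal membranes at about 20 mg/mL final tissue concentration. [3H]haloperidol 2 nM, incubated 10 min. Nonspecific binding defined with (+)-butaclamol 1.0 μM.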

Rattus norvegicus [3] = species: Rattus norvegicus; assay: Ability to induce contralateral rotational behavior in rats with a unilateral 6-OHDA-induced lesion of the nigrostriatal dopamine (DA) pathway.; format: functional
In short: (§1)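 Male Sprague–Dawley rats given unilateral 6-OHDA (8 μg in 3 μL, with ascorbic acid) into the left medial forebrain bundle under pentobarbital anesthesia. Rats were selected 3–4 weeks later for turning 8–10/min after apomorphine 0.25 mg/kg sc. Groups of 4–8 were dosed sc (in water or Tween 80 suspension) and recorded in automatic rotometers until turning stopped. Outputs: total contralateral turns and peak rotations/min.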

Rattus norvegicus [4] = assay: Dopaminergic activity in rats rendered hypokinetic by the bilateral injection of 6-hydroxydopamine (6-OHDA) into the anterolateral hypothalamus at dose of 5 mg/kg sc; format: functional; conditions: route subcutaneous
Rattus norvegicus [5] = assay: Effective dose which lowered the serum prolactin levels after ip administration in rats; format: functional
In short: (§2)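 Sprague–Dawley rats given α-methyltyrosine 200 mg/kg ip 1 h before compound. Decapitated 30 min after ip or 60 min after oral dosing. Serum prolactin measured by double-antibody RIA. ED50 = dose lowering prolactin to 50% of the α-methyltyrosine-treated control, from one dose–response curve of at least seven doses with 7–9 rats per dose.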

Rattus norvegicus [6] = assay: Max. intensity of rotational behavior in rats with a unilateral 6-OHDA-induced lesion of the nigrostriatal dopamine (DA) pathway at dose of 2.5 mg/kg sc.; format: functional; in short: as §1
Rattus norvegicus [7] = assay: Dopaminergic activity in rats rendered hypokinetic by the bilateral injection of 6-hydroxydopamine (6-OHDA) into the anterolateral hypothalamus at dose of 10 mg/kg sc; format: functional; conditions: route subcutaneous
Rattus norvegicus [8] = assay: Effective dose which lowered the serum prolactin levels after po administration in rats; format: functional; in short: as §2
Rattus norvegicus [9] = species: Rattus norvegicus; assay: Ability to induce contralateral rotational behavior in rats with a unilateral 6-OHDA-induced lesion of the nigrostriatal dopamine (DA) pathway; format: functional; in short: as §1
Rattus norvegicus [10] = assay: Max. intensity of rotational behavior in rats with a unilateral 6-OHDA-induced lesion of the nigrostriatal dopamine (DA) pathway at dose of 2.5 mg/kg sc; format: functional; conditions: route subcutaneous; in short: as §1
Rattus norvegicus [11] = assay: Dopaminergic activity in rats rendered hypokinetic by the bilateral injection of 6-hydroxydopamine (6-OHDA) into the anterolateral hypothalamus at dose of 2.5 mg/kg sc; format: functional; conditions: route subcutaneous
Rattus norvegicus [12] = assay: Dopaminergic activity in rats rendered hypokinetic by the bilateral injection of 6-hydroxydopamine (6-OHDA) into the anterolateral hypothalamus at dose of 25 mg/kg sc; Inactive; format: functional, organism-based; design: dose 25 mg/kg
Rattus norvegicus [13] = assay: Dopaminergic activity in rats rendered hypokinetic by the bilateral injection of 6-hydroxydopamine (6-OHDA) into the anterolateral hypothalamus at dose of 25 mg/kg sc; format: functional; conditions: route subcutaneous
Rattus norvegicus [14] = assay: Dopaminergic activity in rats rendered hypokinetic by the bilateral injection of 6-hydroxydopamine (6-OHDA) into the anterolateral hypothalamus at dose of 1.25 mg/kg sc; format: functional; conditions: route subcutaneous
Rattus norvegicus [15] = assay: Dopaminergic activity in rats rendered hypokinetic by the bilateral injection of 6-hydroxydopamine (6-OHDA) into the anterolateral hypothalamus at dose of 50 mg/kg sc; format: functional; conditions: route subcutaneous
[16] = Rattus norvegicus, Serum, ip, read-out: ED50
[17] = Rattus norvegicus, Serum, po, read-out: ED50

In the case of O=c1cccccc1N1CCN(CCc2ccc(F)cc2)CC1, the Activity (Rattus norvegicus [1]) is reported as “inactive”.
With COc1ccc(CC/N=c2/cccccc2O)cc1OC the Activity (Rattus norvegicus [1]) was “inactive”.
COc1ccc([C@@H](O)CN2CCN(c3cccccc3=O)CC2)cc1OC was tested, and the IC50 [2] was 1440 nM, the IC50 (D(2) dopamine receptor) was 16600 nM and the Activity (Rattus norvegicus [3]) was 140. It also gave an Activity (Rattus norvegicus [4]) of 27, an ED50 (Rattus norvegicus [5]; [16]) of 2.7 mg/kg and a Max intensity (Rattus norvegicus [6]) of 1.3 rotations min-1.
COc1ccc([C@@H](O)[C@@H](C)N2CCN(c3cccccc3=O)CC2)cc1OC was tested, and the IC50 (D(2) dopamine receptor) was 8550 nM and the Activity (Rattus norvegicus [7]) was 55.
Molecule COc1ccc(CCN2CCN(c3cccccc3=O)CC2)cc1OC has an IC50 (D(2) dopamine receptor) of 880 nM and an Activity (Rattus norvegicus [7]) of 101.
For O=c1cccccc1N1CCN(CC(O)c2ccccc2)CC1 (centres undefined), the Activity (Rattus norvegicus [1]) was “inactive”.
Work on CC(C)C[C@H]1C(=O)N2CCC[C@H]2[C@]2(O)O[C@](NC(=O)[C@@H]3C=C4c5cccc6[nH]c(Br)c(c56)C[C@H]4N(C)C3)(C(C)C)C(=O)N12 [BROMOCRIPTINE] yielded an Activity (Rattus norvegicus [3]) of 836, an Activity (Rattus norvegicus [7]) of 112 and an ED50 (Rattus norvegicus [5]; [16]) of 0.24 mg/kg. The ED50 (Rattus norvegicus [8]; [17]) was 0.6 mg/kg and the Max intensity (Rattus norvegicus [6]) was 4.7 rotations min-1.
O=c1cccccc1N1CCN(CCc2ccccc2)CC1 was tested, and the Activity (Rattus norvegicus [1]) was “inactive”.
Molecule COc1ccc(C(O)CN2CCN(c3cccccc3=O)CC2)cc1OC.Cl (centres undefined) has an IC50 [2] of 1070 nM, an IC50 (D(2) dopamine receptor) of 1500 nM and an Activity (Rattus norvegicus [9]) of 823. The Activity (Rattus norvegicus [7]) was 191, the ED50 (Rattus norvegicus [5]; [16]) was 0.48 mg/kg and the ED50 (Rattus norvegicus [8]; [17]) was 2 mg/kg. For the same molecule, the Max intensity (Rattus norvegicus [10]) was 9.2 rotations min-1.
COc1ccc([C@H](O)[C@@H](C)N2CCN(c3cccccc3=O)CC2)cc1OC (stereo in doubt; 14) was tested, and the IC50 (D(2) dopamine receptor) was 1050 nM, the Activity (Rattus norvegicus [3]) was 1903 and the Activity (Rattus norvegicus [11]) was 111. It also gave an ED50 (Rattus norvegicus [5]) of 0.2 mg/kg, an ED50 (Rattus norvegicus [8]; [17]) of 0.25 mg/kg and a Max intensity (Rattus norvegicus [6]; 2.5 mg/kg) of 9.5 rotations min-1.
COc1ccc(CCN2CCCN(c3cccccc3=O)CC2)cc1OC was tested, and the Activity (Rattus norvegicus [1]) was “inactive”.
COc1ccc([C@H](O)[C@@H](C)N2CCN(c3cccccc3=O)CC2)cc1OC (stereo in doubt; 17) showed an Activity (Rattus norvegicus [3]) of 121, an Activity (Rattus norvegicus [11]) of 20 and an ED50 (Rattus norvegicus [5]) of 2.2 mg/kg. For the same molecule, the Max intensity (Rattus norvegicus [6]; 2.5 mg/kg) was 1.1 rotations min-1.
With COc1cccc(C(O)CN2CCN(c3cccccc3=O)CC2)c1 (centres undefined) the Activity (Rattus norvegicus [1]) was “inactive”.
For NCCc1ccc(O)c(O)c1 [DOPAMINE], the IC50 [2] was 90000 nM.
COc1ccc(CCNCC/N=c2/cccccc2O)cc1OC was tested, and the Activity (Rattus norvegicus [1]) was “inactive”.
COc1ccc(C(O)CN2CCN(c3ccccc3)CC2)cc1OC (centres undefined) was tested, and the Activity (Rattus norvegicus [1]) was “inactive”.
In the case of O=c1cccccc1N1CCN(CC(O)c2ccc(F)cc2)CC1 (centres undefined), the Activity (Rattus norvegicus [1]) is reported as “inactive”.
COc1cc(C(O)CN2CCN(c3cccccc3=O)CC2)cc(OC)c1OC (centres undefined) was tested, and the Activity (Rattus norvegicus [1]) was “inactive”.
In the case of COc1cc(C(O)CN2CCN(c3cccccc3=O)CC2)ccc1O (centres undefined), the Activity (Rattus norvegicus [12]) is reported as “inactive”.
O=c1cccccc1N1CCN(CCc2ccc(O)c(O)c2)CC1 showed an IC50 (D(2) dopamine receptor) of 760 nM and an Activity (Rattus norvegicus [13]) of 98.
With COc1ccc([C@H](O)[C@@H](C)N2CCN(c3cccccc3=O)CC2)cc1OC (stereo in doubt; 18) the Activity (Rattus norvegicus [3]) was 2109, the Activity (Rattus norvegicus [14]) was 186 and the ED50 (Rattus norvegicus [5]) was 0.04 mg/kg. The ED50 (Rattus norvegicus [8]) was 0.15 mg/kg and the Max intensity (Rattus norvegicus [6]; 2.5 mg/kg) was 14.6 rotations min-1.
Molecule COc1ccc(C(O)CN2CCN(c3cccccc3=O)CC2)cc1 (centres undefined) has an Activity (Rattus norvegicus [15]) of 105.
In the case of COc1ccc([C@H](O)CN2CCN(c3cccccc3=O)CC2)cc1OC [CILADOPA], the IC50 [2] is reported as 1090 nM, the IC50 (D(2) dopamine receptor) is reported as 2200 nM and the Activity (Rattus norvegicus [3]) is reported as 1770. For the same molecule, the Activity (Rattus norvegicus [4]) was 320, the ED50 (Rattus norvegicus [5]; [16]) was 0.36 mg/kg and the ED50 (Rattus norvegicus [8]; [17]) was 0.9 mg/kg. For the same molecule, the Max intensity (Rattus norvegicus [6]) was 10.7 rotations min-1.
